Tested on: PBP1b
Assay: In vitro PBP1b transglycosylase assay
Assay type: biochemical, Escherichia coli
Conditions: peptide up to 200 μM
How it was run: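 E. coli PBP1b glycan polymerization with heptaprenyl lipid II substrate at 4 μM, run with and without test peptide. Peptidoglycan formation was monitored, and IC50 is the peptide concentration giving half-maximal inhibition of PBP1b activity.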

Substance | inhibition of lipid II polymerization at concentrations up to 200 μM
epilancin 15X | did not demonstrate any inhibitory activity
lactocin S | did not demonstrate any inhibitory activity
sublancin | did not inhibit

Source: PMC3206492 (Journal of the American Chemical Society, 2011)
